Screening data as filed in PubChem BioAssay.
SR-BI DiI inh: inhibitors of mouse SR-BI mediated HDL lipid uptake; Q61009; ldlA[mSR-BI] CHO cells, DiI-HDL uptake fluorescence, 3 h; inhibition, % at 12.5 µM; 320,000 tested, 0.96% active;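 active = mean replicate inhibition of at least 70% and a set share of replicates each scoring 70 or more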
CaV13 ICDI inh: Primary screen for inhibitors of IQ motif and Ca2+-dependent inactivation inhibitor domain binding in CACNA1D, Förster resonance energy transfer in living cells, …; HEK cells, CFP/YFP FRET ICDI-IQ, plate reader, 10 min; percent FRET-ratio fall versus neutral wells; inhibition, % at 12.3 µM; 340,000 tested, 0.098% active; AID 743397;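 active = mean replicate inhibition of at least 30% and at least 1% of replicates passing that level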
Vif imaging: inhibitors of HIV Vif; inhibition, % at 7.49 µM; HEK293T cells, Vif self-association by quenched fluorescence, imaging, 24 h; 340,000 tested, 0.35% active; in the data active = inhibition above about 50%, passing the limit was not always enough
NTR1 agonist: NTR1 (human) agonism; 330,000 tested, 0.17% active; activation, % at 20 µM; NTR1-U2OS beta-arrestin-GFP spot imaging, agonist mode;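 active = activation at or above 40% of the spot to cytoplasm intensity ratio, with at least 20 cells analyzed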
Target sequence (P30989 whole entry, looked up): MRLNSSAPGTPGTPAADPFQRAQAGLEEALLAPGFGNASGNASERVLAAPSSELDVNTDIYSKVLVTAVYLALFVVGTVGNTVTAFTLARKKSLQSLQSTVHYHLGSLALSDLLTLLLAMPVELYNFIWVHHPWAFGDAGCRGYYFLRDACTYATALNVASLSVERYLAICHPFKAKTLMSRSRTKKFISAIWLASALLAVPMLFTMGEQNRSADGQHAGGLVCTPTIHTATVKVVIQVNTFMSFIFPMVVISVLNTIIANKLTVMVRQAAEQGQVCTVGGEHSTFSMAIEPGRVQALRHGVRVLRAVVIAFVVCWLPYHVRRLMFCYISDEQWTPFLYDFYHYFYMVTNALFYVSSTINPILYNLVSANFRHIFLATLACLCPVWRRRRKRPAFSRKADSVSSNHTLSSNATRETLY
V-ATPase pHluor: alters yeast V-ATPase proton transport; S. cerevisiae, pHLuorin cytosolic pH fluorescence; response, % at 10 µM; 350,000 tested, 0.37% active; AID 504577; in the data active = response mostly above about 7.3%, no sharp cut-off; inactive = mostly below about 5.4%; also: actives read high
SR-BI DiI-HDL act: enhances SR-BI lipid uptake from DiI-HDL | AID 504775 | CHO ldlA[mSR-BI] cells, DiI-HDL uptake fluorescence, 3 h; 100 = double the neutral-control signal | activation, % at 12.5 µM | 320,000 tested, 0.096% active;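 active = mean replicate activation of at least 60% and every replicate at or above 60%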
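System: LDL receptor-deficient CHO ldlA cells overexpressing murine SR-BI | Timing: 3 h uptake period with compound, 37 °C | Medium: HEPES-buffered (25 mM, pH 7.4) F12 plus 0.5% BSA | Dosing: Single-point compound dose | Signal: Bottom-read fluorescence, 550/595 nm | Read-out: Retained DiI signal reflecting DiI-HDL uptake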
NTR1 ag conf: NTR1 (human) agonism, confirmed. shares compounds with NTR1 agonist. NTR1-U2OS beta-arrestin-GFP translocation imaging. activation, % at 20 µM. 480 tested, 38% active;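 active = mean activation at 20 µM of at least 40%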
A number is an active result; - = inactive; ? = inconclusive; . = no result shown. This is a sample that favours compounds with a hit; in the whole collection about 1.7% have one here.

SMILES	SR-BI DiI inh	CaV13 ICDI inh	Vif imaging	NTR1 agonist	V-ATPase pHluor	SR-BI DiI-HDL act	NTR1 ag conf
Cc1cccc(C(=O)Nc2ccnc(-c3cccnc3)n2)c1	-	-	-	-	-	-	.
COc1ccc(C(=O)OC(C)C(=O)NCC2CCCCC2)cc1S(=O)(=O)N1CCOCC1 (stereo not given)	-	-	-	-	-	-	.
Oc1ccc(Nc2nc(-c3ccc4ccccc4c3)cs2)cc1	-	.	-	-	-	-	.
Cc1ccc(C)c(S(=O)(=O)ON2C(=O)c3ccccc3C2=O)c1	-	-	-	-	-	-	.
Cc1cc(C)n(-c2ccc(C(=O)N3CCN(S(=O)(=O)c4ccc(Br)cc4Cl)CC3)cc2)n1	.	-	-	.	.	.	.
O=C(CCCN1C(=O)/C(=C/c2cccs2)SC1=S)Nc1ccccn1	-	-	-	-	-	-	.
CSc1ncccc1C(=O)OCC(=O)N1CCc2ccccc21	-	-	-	-	-	-	.
c1ccc(CNc2c(-c3cccc(SC4CCCCC4)c3)nc3ccccn23)cc1	-	-	-	40.1	-	-	-
CCCCOc1ccc(CSC(=N)N)cc1Cl	-	-	-	50	-	-	-
O=C(CN1CCN(C(=O)c2ccc(-c3nc4ccccc4s3)o2)CC1)Nc1ccccc1Cl	-	-	-	48	-	-	-
O=C(Nc1ccc(N2CCN(C(=O)c3ccccc3)CC2)cc1)c1cc2ccccc2o1	-	.	-	64	-	-	86
CCN(CC)S(=O)(=O)c1ccc(C(=O)NC(=S)N2CCCCC2C)cc1 (stereo not given)	.	-	.	.	-	.	.
C=CC[C@]12C[C@@]3(O[C@H](c4ccc(C(F)(F)F)cc4)N=C3C[C@H](c3ccc(OC)cc3)[C@H]1C)N(Cc1ccncc1)C2=O	.	-	.	.	.	.	.
CCCCN=c1scc(-c2ccc3c(c2)NC(=O)CO3)n1N=C1CCCC1	-	-	-	-	-	-	.
O=c1c2ccccc2nc2n1C(CSc1ccc(Br)cc1)CN2 (stereo not given)	-	-	-	-	-	-	.
CN(C)S(=O)(=O)c1ccc(-c2csc(N/N=C/c3ccc(O)cc3)n2)cc1	87	-	-	52	-	-	55
COc1ccc(/C=N/c2c(-c3ccc(OC)cc3)nc3n2CCS3)cc1	-	-	-	-	-	-	.
CCCCCCOc1ccc(NC(=O)CC2C(=O)N(CC)C(=S)N2Cc2ccco2)cc1 (stereo not given)	-	-	-	40.5	-	-	-
C=C(C)COc1ccc(-c2nc(N)ncc2-c2ccc(Cl)cc2)c(O)c1	-	-	-	69.5	-	-	-
COc1cc2c3nnc(-c4ccc(F)cc4)c-3cn(Cc3ccccc3)c2cc1OC	-	-	-	49	-	-	84
COc1ccc(C(=O)COC(=O)c2cc([N+](=O)[O-])ccc2N2CCOCC2)c(OC)c1	?	-	-	-	-	-	.
CC1CCC(C(C)C)C(OCC(O)CNC(C)(C)C)C1 (stereo not given)	-	-	-	-	-	-	.
CCn1c(=O)c2cc(C(=O)NCC(OC)OC)sc2c2ccccc21	-	-	-	-	-	-	.
CCCN(CC(=O)NC(=O)NCc1ccccc1)CC(=O)Nc1ccc(F)c(F)c1F	.	-	.	.	-	.	.
CCOc1ccccc1NC(=O)C(CC(C)C)NC(=O)C1CCCCC1 (stereo not given)	-	-	.	-	-	-	.
SMILES	SR-BI DiI inh	CaV13 ICDI inh	Vif imaging	NTR1 agonist	V-ATPase pHluor	SR-BI DiI-HDL act	NTR1 ag conf
O=C(/C=C/c1ccccc1F)c1cccc([N+](=O)[O-])c1	-	-	-	42	-	-	61
Cc1ccc(NS(=O)(=O)c2ccc(Cl)c(NC(=S)NC(=O)C3CCCCC3)c2)cc1Cl	-	-	-	54.9	-	-	-
CC[C@H]1O[C@H](C)CC2=C1C(=O)OC(C)(C)O2	.	-	.	.	.	.	.
COC(=O)c1c(NC(=O)C2SC(=NC3CCCCC3)C(C(N)=O)=C2N)sc2c1CCCC2 (stereo not given)	-	-	-	42.6	-	-	-
COC(=O)c1ccc(/C=C/C(=O)OCC(=O)Nc2sccc2C(N)=O)cc1	-	.	-	45.2	-	-	77.1
Cc1ccc(NC(c2ccccc2)c2nc3ccccc3[nH]c2=O)cc1 (stereo not given)	.	-	-	40	-	.	-
CN(C)S(=O)(=O)c1ccc(-c2csc(N/N=C/c3ccco3)n2)cc1	.	-	-	71	-	.	78
COc1ccc(OC)c(/C=C/C(=O)Nc2ccc3c(c2)CCC3)c1	?	-	-	-	-	-	.
Oc1ccccc1/C=N/Nc1cc(N2CCCC2)nc(N2CCCC2)n1	-	-	-	40.4	-	-	-
O=C(Nc1ccccc1C(=O)NCCCn1ccnc1)c1ccccc1	-	-	-	-	-	-	.
O=C(/C=C/c1ccc(OCCCF)cc1)Nc1ccnc(-c2ccncc2)n1	-	-	-	56	-	-	-
C[C@@H]1CC=C[C@H]2[C@H]1C(=O)N(Cc1ccccc1)[C@H]2c1ccc2ccccc2c1Br	-	-	-	43	-	-	-
CC1CCC(C(C)C)C(OCC(O)CNC(C)c2ccccc2)C1 (stereo not given)	-	-	-	40	-	-	41
COc1ccc(Cn2cc3c(-c4ccc(F)cc4)nnc-3c3cc(OC)c(OC)cc32)cc1	-	-	-	46	-	-	78
CC1CCCC(NCC(O)COC(c2ccc(F)cc2)c2ccc(F)cc2)C1C (stereo not given)	-	-	-	52.5	-	-	-
COc1cc([C@H]2OC[C@H]3[C@@H]2CO[C@@H]3c2ccc(O[C@H]3O[C@H](CO)[C@@H](O)[C@H](O)[C@H]3O)c(OC)c2)ccc1O[C@@H]1O[C@H](CO)[C@@H](O)[C@H](O)[C@H]1O	-	-	-	-	-	-	.
COC(=O)c1c(NC(=O)COC(=O)c2ccc(O)cc2)sc2c1CCCCC2	-	-	-	43	.	-	-
CCOc1cc(/C=C2\C(=O)ON=C2C)ccc1OCc1ccccc1	-	-	-	60	-	-	84
Nc1nc(N)c(C=Nc2ccc(Br)cc2)c(Nc2ccc(Br)cc2)n1	-	-	-	59.4	-	-	-
COc1cc2c(cc1OC)C(SC)=NC(C)(C)C2	-	-	.	48	-	-	80
Cc1ccc(-c2noc(CNS(=O)(=O)c3ccccc3)n2)cc1	-	-	-	-	-	-	.
COc1ccc(N/N=C/c2c(C(=O)O)ccc3ccccc23)cc1	.	-	-	-	-	.	.
CCCCCCN1C[C@H](O)[C@@H](n2cc(C3CC3)nn2)C[C@@H]1c1ccc(C)cc1	.	-	-	.	-	.	.
CC(C)[C@H](NC(=O)c1ccco1)C(=O)N1CCC[C@H]1C(=O)NCc1ccccc1	.	-	.	.	.	.	.
CC1=C(/C=C/C(C)=C/C=C/C(C)=C\C(=O)O)C(C)(C)CCC1	-	-	-	-	-	-	.
